This is an account of results in PubChem BioAssay AID624109 (Broad Institute, 2012).

Results filed as inconclusive are left out. A number with no mark means an inactive call.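 Rule for the calls: active = curve reaches the -35% threshold at a concentration no more than twice the top valid dose, in duplicate at both wavelengths; inconclusive = no clear call, values can overlap the other calls; inactive = the rest, including effects opposite to the expected decrease.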

This assay can be described thus: P. aeruginosa growth delay under iron chelation, dose response, absorbance 405 nm, dry powder, set 6 (AID 624109). Particulars: P. aeruginosa growth with EDDHA, stronger effect = lower value; at 0.056 µM unless noted. Put shortly:
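System: Pseudomonas aeruginosa ATCC 15692 whole bacterial cells | Input: Bacterial inoculum at final OD600 of 0.0000005 | Medium: Succinate M9 medium at pH 7.0 with iron chelator EDDHA | Also added: 2 µM EDDHA final | Incubation: 24-30 h growth at 37 °C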
As to `CCCCC(C#N)c1ccc(Cl)cc1` (centres undefined), the max activity is -39.1% [at 0.16 µM].

For `Clc1ccc(C(c2cccc(Cl)n2)c2nn[nH]n2)cc1` (centres undefined), the max activity was 10.4% [at 13.5 µM]. For `COCCC(C#N)c1ccc(Cl)cc1` (centres undefined), the max activity was -41.4%. For `CCCCC(C#N)c1ccccn1` (centres undefined) the value was 1.07% [at 120 µM]; for `N#CC(c1ccc(Cl)cc1)c1ccccn1` (centres undefined), -55.2%; for `CCCCC(C#N)c1ccc(F)cn1` (centres undefined), -30.6% [at 0.5 µM]. As for `CN(C)CCCC(C#N)c1ccc(Cl)cc1` (centres undefined), the max activity is -33.4%. On to `CCCCC(C#N)c1ccc(F)cc1` (centres undefined), for which the max activity was -50.3% [at 1.5 µM]. The result for `COCCNC(C#N)c1ccc(Cl)cc1` (centres undefined) reads -29.7% [at 4.6 µM]; that for `N#CC1c2ccc(Cl)cc2CCc2cccnc21` (centres undefined), -36.3% [at 4.6 µM]; that for `COCCC(C#N)c1ccc(F)cc1` (centres undefined), -46.3% [at 0.5 µM]. On to `CCCCC(C#N)c1ccc(Cl)cn1` (centres undefined), for which the max activity is -57.2%. For `N#CC(c1ccc(F)cc1)c1cccc(Cl)n1` (centres undefined) the value was -43.2% [at 0.16 µM]; for `N#Cc1cccc(C(C#N)c2ccc(F)cc2)n1` (centres undefined), 19% [at 0.0195 µM].
